# Source: ChEMBL document CHEMBL4831540, “Discovery of Aficamten (CK-274), a Next-Generation Cardiac Myosin Inhibitor for the Treatment of Hypertrophic Cardiomyopathy” (J Med Chem, 2021)
# Legend:
# [1] = (§1) Inhibition of full-length myosin ATPase activity in bovine cardiac myofibrils; assay type: subcellular, Bos taurus, Heart
# Summary of the method: (§2)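 Bovine cardiac myofibril ATPase assay run at a calcium level giving 75% of maximal activity.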
# Bos taurus = organism: Bos taurus; test: as §1; assay type: subcellular; details: Heart, Myofibril; summary of the method: as §2
# [2] = Solubility of the compound at pH 6.8 by shake flask method; assay type: physicochemical; details: buffer
# Summary of the method: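 Shake-flask solubility at pH 6.8; solid form not characterized.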
# [3] = Plasma protein binding in human assessed as unbound fraction; assay type: ADME, cell-free
# [4] = Plasma protein binding in rat assessed as unbound fraction; assay type: ADME, cell-free
# [5] = Unbound clearance in Sprague-Dawley rat at 0.5 mg/kg; assay type: ADME, organism-based; details: in vivo
# Summary of the method: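 Rat in vivo clearance at a 0.5 mg/kg dose was divided by the rat plasma free fraction to give unbound clearance.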
# [6] = Plasma protein binding in rat plasma assessed as unbound concentration at 5 uM incubated for 6 hrs by HPLC analysis; assay type: ADME, cell-free
# [7] = Metabolic stability in rat liver microsomes assessed as intrinsic clearance measured upto 90mins by HPLC/MS/MS analysis; assay type: ADME, Microsome; details: read-out: CLH
# [8] = Metabolic stability in human liver microsomes assessed as intrinsic clearance measured upto 90mins by HPLC/MS/MS analysis; assay type: ADME, Microsome; details: read-out: CLH
# [9] = Clearance in Sprague-Dawley rat at 1 mg/kg; details: in vivo
# [10] = Clearance in Sprague-Dawley rat at 1 mg/kg; assay type: ADME, organism-based; details: in vivo
# Summary of the method: (§3)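 Rat PK with iv and po administration at 1 mg/kg. Clearance and half-life came from the iv arm, and bioavailability from the iv/po comparison.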
# [11] = Oral bioavailability in Sprague-Dawley rat at 2 mg/kg; assay type: ADME, organism-based; details: in vivo
# Summary of the method: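 Multi-species PK study in male animals, n = 3 per group (dog IV arm n = 2). Iv and oral dosing with plasma concentration–time profiles yielding Cmax, tmax, AUC0–t, CL, Vss, t1/2 and F.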
# [12] = Half life in Sprague-Dawley rat at 1 mg/kg; assay type: ADME, organism-based; details: in vivo; summary of the method: as §3
# [13] = Bioavailability in Sprague-Dawley rat at 1 mg/kg, po or 1 mg/kg, iv; assay type: ADME, organism-based; details: in vivo; summary of the method: as §3
# Rattus norvegicus [14] = test: Anti-hypertrophic cardiomyopathy in Sprague-Dawley rat assessed as reduction in fractional shortening at 4 mg/kg, po measured upto 24 hrs by echocardiography relative to control; assay type: functional; parameters: scale not given: the % may be the effect or the level left; details: time hrs <=24
# Summary of the method: (§4)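 Normal Sprague–Dawley rats were given single oral doses of 0.5–4 mg/kg. Left ventricular dimensions and fractional shortening were measured by echocardiography at selected time points over 24 h, relative to vehicle treatment.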
# [15] = Half life in human; assay type: ADME
# [16] = Ratio of IC50 to IC10 for anti-hypertrophic cardiomyopathy in po dosed Sprague-Dawley rat assessed as reduction in fractional shortening measured upto 24 hrs by echocardiography; assay type: functional; details: time hrs <=24
# Summary of the method: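 Sprague–Dawley rats received single oral doses from 0.5 to 4 mg/kg. LV dimensions and fractional shortening were read by echocardiography at set times over 24 h, with blood drawn at each reading for compound level. Concentrations giving 50% and 10% FS reduction were derived, and their IC50/IC10 ratio was calculated.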
# Cytochrome P450 2B6 = biological target: T1, Cytochrome P450 2B6 (Homo sapiens, UniProt P20813); test: Induction of CYP2B6 in human hepatocytes assessed as mRNA expression incubated for 3 days by RT-RTPCR analysis; assay type: ADME, cell-based; details: hepatocyte
# T1 sequence (P20813 whole entry): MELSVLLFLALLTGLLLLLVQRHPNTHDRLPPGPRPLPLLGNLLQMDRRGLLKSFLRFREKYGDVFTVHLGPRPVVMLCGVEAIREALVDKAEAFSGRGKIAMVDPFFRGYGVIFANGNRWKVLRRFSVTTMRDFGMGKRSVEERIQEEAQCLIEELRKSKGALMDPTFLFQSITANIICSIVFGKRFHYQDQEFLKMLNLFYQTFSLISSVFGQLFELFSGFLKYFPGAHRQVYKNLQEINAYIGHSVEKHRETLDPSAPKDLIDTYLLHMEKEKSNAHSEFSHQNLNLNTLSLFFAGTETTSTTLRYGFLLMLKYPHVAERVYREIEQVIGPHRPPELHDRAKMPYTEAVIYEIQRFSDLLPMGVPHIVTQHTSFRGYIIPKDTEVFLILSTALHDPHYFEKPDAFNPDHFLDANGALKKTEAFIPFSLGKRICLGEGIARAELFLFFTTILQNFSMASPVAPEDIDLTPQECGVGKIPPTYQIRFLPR
# Summary of the method: (§5)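 Cryopreserved plateable human primary hepatocytes from three separate donors were tested at concentrations up to 50 μM. The end point was CYP mRNA level, with induction judged against predetermined cutoff values (2-fold).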
# CYP3A4 = CYP3A4 (Homo sapiens, UniProt P08684); test: Induction of CYP3A4 in human hepatocytes assessed as mRNA expression incubated for 3 days by RT-RTPCR analysis; assay type: ADME, cell-based, Hepatocyte; summary of the method: as §5
# Rattus norvegicus [17] = test: Anti-hypertrophic cardiomyopathy in po dosed Sprague-Dawley rat assessed as reduction in fractional shortening measured upto 24 hrs by echocardiography; assay type: functional, organism-based; summary of the method: as §4
# [18] = Bioavailability in Sprague-Dawley rat at 2 to 6 mg/kg, po and 1 mg/kg, iv; details: in vivo
# CYP3A4, sequence (P08684 whole entry): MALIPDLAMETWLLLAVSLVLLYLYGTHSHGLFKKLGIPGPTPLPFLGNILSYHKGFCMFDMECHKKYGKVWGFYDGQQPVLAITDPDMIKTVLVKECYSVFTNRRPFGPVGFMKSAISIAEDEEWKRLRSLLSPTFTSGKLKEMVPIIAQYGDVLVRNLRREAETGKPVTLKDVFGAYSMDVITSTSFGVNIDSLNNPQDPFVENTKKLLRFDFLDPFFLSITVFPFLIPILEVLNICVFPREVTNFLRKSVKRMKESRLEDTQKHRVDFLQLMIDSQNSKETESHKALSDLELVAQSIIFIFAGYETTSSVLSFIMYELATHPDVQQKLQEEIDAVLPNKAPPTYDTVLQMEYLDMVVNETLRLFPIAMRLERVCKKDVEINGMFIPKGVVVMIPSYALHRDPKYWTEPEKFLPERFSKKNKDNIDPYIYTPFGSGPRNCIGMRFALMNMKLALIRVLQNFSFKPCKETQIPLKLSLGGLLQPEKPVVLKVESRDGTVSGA
SMILES,IC50 [1] [µM],IC15 (Bos taurus) [µM],fraction unbound [4],"fraction unbound at 6 h, 5 µM [6]",CLint scaled [7] [mL/min/kg],CLint scaled [8] [mL/min/kg],also measured
CCc1nc(-c2ccc3c(c2)CCN3C(=O)c2ccccc2)no1,> 39,> 39,–,–,–,–,–
CCc1nc(-c2ccc3c(c2)CCN3C(=O)NCc2ccccc2)no1,> 39,> 39,–,–,–,–,–
CCc1nc(-c2ccc3c(c2)CCN3C(=O)OCc2ccccc2)no1,> 39,1.3,–,–,–,–,–
CCc1nc(-c2ccc3c(c2)CCN3C(=O)CCc2ccccc2)no1,> 39,> 39,–,–,–,–,–
Cc1nc(-c2ccc3c(c2)CC[C@@H]3NC(=O)c2cnn(C)c2)no1,> 39,–,–,0.15,< 21,< 11,CL free [5]: 395 mL/min/kg
CCc1nc(-c2ccc3c(c2)CCN3C(=O)Nc2ccccc2)no1,> 39,> 39,–,–,–,–,–
CC(C)n1c(=O)cc(N[C@@H](C)c2ccccc2)[nH]c1=O [MAVACAMTEN],–,–,–,–,–,–,"Activity (Rattus norvegicus [14]): 80%; half-life [15]: 216 h; Ratio [16]: 2.8; EC50 (Cytochrome P450 2B6): 5.1 µM; EC50 at 3 days (CYP3A4): 2.2 µM; IC10 (Rattus norvegicus [17]; Rattus norvegicus, Sprague-Dawley, 24 h): 0.6 µM; IC50 (Rattus norvegicus [17]; time hrs <=24): 1.7 µM"
CCc1nc(-c2ccc3c(c2)CCN3C(=O)CSc2ccccc2)no1,> 39,> 39,–,–,–,–,–
CCc1nc(-c2ccc3c(c2)CCN3C(=O)Cc2ccccc2)no1,19.1,3.5,–,–,–,–,–
CCc1nc(-c2ccc3c(c2)CCN3CCc2ccccc2)no1,> 39,3.4,–,–,–,–,–

# More lines, in order of falling IC50 [1], values ahead:
IC50 [1] [µM],IC15 (Bos taurus) [µM],fraction unbound [4],"fraction unbound at 6 h, 5 µM [6]",CLint scaled [7] [mL/min/kg],CLint scaled [8] [mL/min/kg],SMILES,also measured
6.8,–,0.082,0.082,< 21,< 11,COCc1nc(-c2ccc3c(c2)CC[C@H]3NC(=O)c2cnn(C)c2)no1,solubility thermodynamic [2]: 63 µM; fraction unbound [3]: 0.12
4.4,–,0.065,0.065,< 21,< 11,Cc1nc(-c2ccc3c(c2)CC[C@H]3NC(=O)c2cnn(C)c2)no1,solubility thermodynamic [2]: 86 µM; fraction unbound [3]: 0.14; CL free [5]: 32.3 mL/min/kg
3.2,–,–,–,–,–,Cn1cc(C(=O)N[C@@H]2CCc3cc(-c4noc(C5CCC5)n4)ccc32)cn1,solubility thermodynamic [2]: 14 µM
2.7,–,0.042,–,–,–,Cn1cc(C(=O)N[C@@H]2CCc3cc(-c4noc(C5CC5)n4)ccc32)cn1,solubility thermodynamic [2]: 33 µM; fraction unbound [3]: 0.056
2.7,0.9,–,–,–,–,CCc1nc(-c2ccc3c(c2)CCN3C(=O)COc2ccccc2)no1,–
2.4,–,0.024,0.024,< 21,< 11,Cn1cc(C(=O)N[C@@H]2CCc3cc(-c4noc(C(F)F)n4)ccc32)cn1,solubility thermodynamic [2]: 37 µM; fraction unbound [3]: 0.057
1.7,–,0.046,0.18,< 21,< 11,CCc1nc(-c2ccc3c(c2)CC[C@H]3NC(=O)c2cnc(C)o2)no1,clearance [9]: 21 mL/min/kg; clearance [10]: 21 mL/min/kg; half-life [12]: 4.1 h; bioavailability [13]: 13%
1.1,–,0.2,0.2,66,< 11,CCc1nc(-c2ccc3c(c2)CC[C@H]3NC(=O)c2cn[nH]c2)no1,clearance [9]: 63 mL/min/kg; clearance [10]: 63 mL/min/kg; half-life [12]: 1.4 h; bioavailability [13]: 10%
1,–,0.077,0.12,< 21,< 11,Cn1nnc(C(=O)N[C@@H]2CCc3cc(-c4noc(C5CC5)n4)ccc32)n1,clearance [9]: 5 mL/min/kg; clearance [10]: 5 mL/min/kg; bioavailability [11]: 100%; half-life [12]: 17.8 h
0.9,–,0.11,0.29,< 21,< 11,CCc1nc(-c2ccc3c(c2)CC[C@H]3NC(=O)c2nnn(C)n2)no1,clearance [9]: 20 mL/min/kg; clearance [10]: 20 mL/min/kg; half-life [12]: 6.3 h; bioavailability [18]: 53%
